High-throughput results deposited in PubChem by several laboratories.
hERG protect: compounds protecting human hERG from proarrhythmic drug block | hit rate 0.51% among 310,000 | Q12809 | CHO-hERG, FluxOR thallium flux, dofetilide IC70 present | activation (rescue from dofetilide block), less the hit threshold, % at 10 µM;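 active = activation above the mean of controls blocked by dofetilide plus 5 SD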;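 also: thallium influx through hERG after potassium depolarization seen as dye fluorescence rise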
Target sequence (Q12809 whole entry, looked up): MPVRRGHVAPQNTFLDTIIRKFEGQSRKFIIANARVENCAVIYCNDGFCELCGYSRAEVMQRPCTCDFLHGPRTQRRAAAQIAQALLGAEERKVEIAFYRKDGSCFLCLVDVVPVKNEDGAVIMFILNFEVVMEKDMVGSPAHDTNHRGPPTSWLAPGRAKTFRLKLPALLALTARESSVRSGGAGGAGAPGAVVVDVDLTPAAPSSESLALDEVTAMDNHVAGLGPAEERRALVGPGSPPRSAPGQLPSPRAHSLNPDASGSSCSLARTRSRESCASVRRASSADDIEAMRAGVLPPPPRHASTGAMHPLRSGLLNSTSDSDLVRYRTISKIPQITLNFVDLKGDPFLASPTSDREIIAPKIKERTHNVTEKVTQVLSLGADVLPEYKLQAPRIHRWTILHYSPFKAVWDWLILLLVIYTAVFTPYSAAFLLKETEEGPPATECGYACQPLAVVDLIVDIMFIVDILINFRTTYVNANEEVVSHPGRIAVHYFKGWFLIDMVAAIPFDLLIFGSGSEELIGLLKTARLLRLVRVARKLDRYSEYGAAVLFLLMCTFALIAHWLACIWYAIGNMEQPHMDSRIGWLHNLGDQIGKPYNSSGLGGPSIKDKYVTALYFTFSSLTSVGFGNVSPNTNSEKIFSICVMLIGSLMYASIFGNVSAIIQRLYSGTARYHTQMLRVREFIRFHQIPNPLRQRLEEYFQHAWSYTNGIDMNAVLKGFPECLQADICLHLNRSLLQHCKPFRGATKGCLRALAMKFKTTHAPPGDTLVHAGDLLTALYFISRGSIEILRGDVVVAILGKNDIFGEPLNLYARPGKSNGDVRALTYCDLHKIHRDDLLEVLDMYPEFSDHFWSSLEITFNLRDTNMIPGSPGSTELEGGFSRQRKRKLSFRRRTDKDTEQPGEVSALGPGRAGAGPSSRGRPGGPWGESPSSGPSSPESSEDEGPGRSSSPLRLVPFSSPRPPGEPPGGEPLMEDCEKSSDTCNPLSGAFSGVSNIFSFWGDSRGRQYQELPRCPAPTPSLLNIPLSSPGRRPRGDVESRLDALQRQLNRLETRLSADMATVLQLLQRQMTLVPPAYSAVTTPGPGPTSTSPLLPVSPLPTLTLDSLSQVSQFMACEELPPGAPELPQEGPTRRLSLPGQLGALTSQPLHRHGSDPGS
KCNQ1 inh: blocks the human KCNQ1 potassium channel; P51787; CHO-K1 KCNQ1, FluxOR thallium flux fluorescence; active compounds read high; B-score at 10 µM; hit rate 1.3% among 310,000;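 active = compounds whose thallium flux B-score, printed positive for inhibition, exceeds three library SD while starting fluorescence stays within three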;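 also: channel opened by potassium depolarization with thallium stimulus after 20 min compound exposure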
KCNQ1 pot: potentiates or activates the human KCNQ1 potassium channel. P51787. hit rate 0.35% among 310,000. CHO-K1 KCNQ1, thallium flux FluxOR fluorescence; active compounds read high. B-score at 10 µM;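 active = fluorescence ratio B-score, a plate-corrected score, at least three library SD, with initial intensity B-score within 5 SD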
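Doses: Single concentration per compound, DMSO matched to controls | Test system: KCNQ1-transfected CHO-K1 cells | Timing: 90 min dye loading and 20 min compound exposure, both at room temperature | Measured by: Kinetic FluxOR thallium fluorescence, 10-s 1-Hz baseline, 110-s post-stimulus read | Medium: Assay buffer with matched DMSO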
Mot1-301 SUMO: SUMOylation pathway inhibition by Mot1-301 growth rescue; hit rate 1% among 320,000; AID 2716; growth rescue, % at 18.8 µM; S. cerevisiae Mot1-301 growth rescue, ATP luminescence, 38.5C; percent above DMSO median, 100 means doubled;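 active = every valid replicate shows activation above 250% relative to neutral control wells; inactive = the rest, any valid replicate at or below 250%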;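 also: OY570 slx delta 5 strain wells were the positive control but not used for scaling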
KCC2 mod: KCC2 (human) Cl- transport modulation; B-score of Tl+ flux slope (higher = more flux/activation; lower = inhibition) at 10 µM; hit rate 2.2% among 190,000; KCC2 cells, thallium flux FluoZin-2 fluorescence; Q9H2X9;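 active = thallium flux slope and its plate-corrected score both differing from the plate sample mean at a set confidence after two filtering rounds, in either direction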;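 also: slope of fluorescence scaled to starting intensity during 10 to 20 s after thallium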
AI-2 QS mod: modulates the Vibrio harveyi AI-2 quorum sensing system; Vibrio harveyi JMH597 AI-2 luminescence/OD600 ratio, 9 h; active compounds read low; strain lacks LuxN and CqsS sensors; 0 = neutral-control median; activity change, % at 7.5 µM; hit rate 0.4% among 300,000; in the data active = activity change below about -75%, passing the limit was not always enough;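 also: luminescence divided by OD600 gain over 9 h not by final OD600 alone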
Mot1 SUMO dose: inhibits SUMO pathway, affecting Mot1-301 yeast growth; shares compounds with Mot1-301 SUMO; S. cerevisiae Mot1-301 galactose growth, ATP luminescence, 24 h; -100 = growth of slx-deleted rescue strain; AID 493004; 2,300 tested, under 10 active; growth activity, percent, % at 42 µM;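 active = Signal drops as the depositor expects, and the fitted half-maximal dose is no more than ten times the top valid tested dose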;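 also: more negative values mean stronger growth rescue toward the control strain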
* hit, by the source's call; i = inactive; · = no result shown; + = active, no number; [ ] = remark or other dose. Only some compounds are listed: those with a hit (about 4.2% of all), similar ones and a draw of the others.

SMILES | hERG protect | KCNQ1 inh | KCNQ1 pot | Mot1-301 SUMO | KCC2 mod | AI-2 QS mod | Mot1 SUMO dose
O=C(CSc1nc2ccc(Cl)cc2[nH]1)NCc1ccco1 | -9 | i | i | 358* | 1.3 | 23 | 0
COc1ccccc1N1C(=O)c2cccc3c(Cl)ccc(c23)C1=O | -3 | i | i | 13 | · | 13 | ·
CCc1c(C(=O)N2CCCN(C)CC2)csc1C | -2 | i | i | -16 | · | 10 | ·
CN1CCCN(S(=O)(=O)c2ccc(Cl)c(Cl)c2)CC1 | -10 | i | i | · | -0.37 | 14 | ·
O=C(NCCCn1ccnc1)c1ccc(Cl)cc1 | -8 | i | i | 574* | 0.17 | 5 | 1
CCn1nc(CC(=O)Nc2ccc(-n3cnnn3)c(C)c2)c2ccccc2c1=O | -11 | i | i | 724* | · | 16 | 1
O=C(c1ccccc1F)N1CCCc2ccccc21 | -3 | i | i | 495* | · | -9 | 0
O=C(CCNC(=O)c1ccc(Br)cc1)NCc1ccccc1F | -5 | i | i | 812* | · | · | -1
CCOC(=O)C1=Nc2ccccc2C1=[N+]=[N-] | -6 | i | i | 366* | -0.98 | -39 | -1
CCOc1cccc(-c2c(C(=O)N/N=C/c3cccs3)nnn2-c2nonc2N)c1 | -10 | i | i | 76 | · | -29 | ·
CC1CCCCN1C(=O)C(Cc1ccccc1)N1C(=O)C2CCCCC2C1=O (stereo not given) | -8 | i | i | 862* | -0.069 | 36 | -1
CC(C)c1ccc(NC(=O)c2ccccc2NC(=O)C2CCCCC2C(=O)O)cc1 (stereo not given) | 1 | i | i | 76 | · | -4 | ·
O=C(O)CCSc1ccc([N+](=O)[O-])cc1[N+](=O)[O-] | -6 | i | i | 363* | -0.1 | 17 | -1
Cc1ccc(/C=N/N2CCN(Cc3ccc(Cl)cc3)CC2)o1 | -7 | i | i | 0 | -0.0018 | 9 | ·
Cc1cc(C)n(-c2nc3ccccc3nc2N2CCN(C(=O)c3ccccc3)CC2)n1 | -8 | i | i | 497* | 0.39 | 2 | -1
Cc1cccc(NC(=O)C2(c3cccs3)CCOCC2)n1 | -9 | i | i | -18 | 1 | 28 | ·
CC[C@@H]1C/C=C\Cc2ccccc2[C@@H](C(=O)C[C@H](O)CC(C)=O)OC1=O | · | · | · | 2 | · | · | ·
CCNCCNC(=O)c1c(O)c2c([nH]c1=O)CCCC2 | -9 | i | i | + | -0.61 | 10 | 0
Cc1ccc(/C=N/Nc2cccc(C(=O)O)c2)s1 | -7 | i | i | -5 | 0.7 | 48 | ·
c1ccc(CSc2nc3ncccn3n2)cc1 | · | · | · | -8 | · | · | ·
Brc1ccc(-n2cc(-c3ccccc3)c3c(NN4CCOCC4)ncnc32)cc1 | -12 | i | i | 11 | -1 | -6 | ·
COc1ccccc1NC(=O)Cc1nnc(SCC(=O)Nc2nccs2)n1C | 3 | i | i | -9 | · | 22 | ·
COc1ccccc1C(=O)NCC(=O)OCC(=O)c1ccc2c(c1)-c1ccccc1C2 | -5 | i | i | 4 | 0.28 | 6 | ·
COc1cccc(N2CCN(S(=O)(=O)c3ccc(-c4coc(C)n4)cc3)CC2)c1 | -7 | i | i | -12 | · | 1 | ·
CCNC(=S)N1CCC(C(O)(c2ccccc2)c2ccccc2)CC1 | -21 | i | i | 23 | -0.83 | -7 | ·
SMILES | hERG protect | KCNQ1 inh | KCNQ1 pot | Mot1-301 SUMO | KCC2 mod | AI-2 QS mod | Mot1 SUMO dose
O=C(NCc1ccccc1Cl)c1ccc2c(c1)OCO2 | -9 | i | i | 650* | · | -3 | -1
COc1ccc(NC(=O)c2ccc(C)cc2)c[n+]1[O-] | -10 | i | i | -7 | · | 22 | ·
COc1ccc(CNC(=O)C2CCC(CNc3nc(=S)[nH]c4ccccc34)CC2)cc1 (stereo not given) | -5 | i | i | -15 | -1.1 | · | ·
COc1ccc(-c2csc(NC(=O)c3ccccc3OC)c2C(=O)O)cc1OC | -10 | i | i | -20 | · | 4 | ·
CC(C)=CCN1CCN(Cc2nc(-c3ccc(F)cc3)cs2)CC1CCO (stereo not given) | -14 | i | i | · | -3.4 | 15 | ·
Cc1cc(C)c[n+](-c2nc3ccccc3nc2[N-]S(=O)(=O)c2ccc(Br)s2)c1 | -17 | i | i | 379* | -0.17 | 34 | 0
COc1ccc(CN2C(=O)c3c(c(C)n(C)c3C)C2C(=O)NC2CCC(C)CC2)cc1 (stereo not given) | -9 | i | i | 697* | -0.6 | 9 | -1
CN(C)CCNC(=O)c1c(O)c2c([nH]c1=O)CCCC2 | -3 | i | i | 630* | -5.2 | 30 | 0
COc1ccc2cc(/C=C/C(=O)N3CCN(CC(=O)N4CCCCCC4)CC3)ccc2c1 | -19 | i | i | 2 | · | · | ·
CCOC(=O)c1c(NC(=O)c2nn(CC)cc2Br)sc(C)c1C | -4 | i | i | 14 | 0.58 | 8 | ·
Cc1sc2ncnc(N3CCC(C(=O)NNC(=O)COc4ccccc4F)CC3)c2c1C | -8 | i | i | 422* | · | · | 0
COc1ccc(S(=O)(=O)N2CCN(c3ccc(F)cc3)CC2)cc1C(=O)N1CCCC1 | -8 | i | i | 3 | · | -6 | ·
CC1=Nc2ccccc2/C1=C/c1nc(-c2ccc(C)s2)oc1O | -36 | i | i | 4 | -1 | 6 | ·
CC1CCN(C(=O)CSc2nnc(-c3cc4ccccc4cc3O)n2Cc2ccco2)CC1 | -14 | i | i | -2 | -1.6 | 10 | ·
Nn1c(SCc2ccc(Br)cc2)nnc1-c1ccccn1 | -14 | i | i | -2 | 0.96 | -54 | ·
Cc1[nH]c2ccc(F)cc2c1CCN(Cc1cccnc1)C(=S)Nc1ccccc1 | -20 | i | i | -5 | -0.091 | 90 | ·
COc1ccccc1N1CCN(CCN2C(=O)C3CCCCN3C2=O)CC1 (stereo not given) | -6 | i | i | 454* | · | 27 | 0
CC(C(=O)Nc1ccccc1-c1ccccc1)N1CCN(Cc2ccccc2)CC1 (stereo not given) | -8 | i | i | 528* | -1.7 | 8 | 0
CCOC(=O)c1c(C)[nH]c2c1cc(O)c1ccccc12 | -2 | i | i | 769* | -1.2 | 20 | -1
COc1ccc(OC)c(CCNC(=O)c2ccc3c(c2)N(Cc2ccc(F)cc2)CCS3)c1 | -11 | 7* | i | 365* | · | · | 0
COc1ccc(C(=O)CCc2ccccc2)c(O)c1 | -5 | i | i | -6 | · | -70 | ·
